# Reference: PubChem BioAssay AID652011 (Sanford-Burnham Center for Chemical Genomics, 2013)
# “And” between values parts separate entries of the source, which are not always exact repeats. Identical values can stand only once.
# Molecular target: Endothelial PAS domain-containing protein 1 (Homo sapiens) (UniProt Q99814)
# Test: HIF reporter inhibition across pancreatic and renal lines – cell-based, luminescence, MIAPaCa-2, 786-0, panel, SAR follow-up (AID 652011)
# Settings: MIAPaCa-2/PANC HIF reporter, luciferase luminescence, desferoxamine, overnight, HIF2a PANC, run 1; at 99 µM (top of the series)
# Method in brief: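 Probe or stimulus: desferoxamine stimulus; times: overnight seeding and compound exposure, 37 °C, 5% CO2, 10-min detection; signal: One-Glo luciferase luminescence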
# Sequence of Endothelial PAS domain-containing protein 1 (Homo sapiens) (Q99814 whole entry, looked up, the tested form may be a part): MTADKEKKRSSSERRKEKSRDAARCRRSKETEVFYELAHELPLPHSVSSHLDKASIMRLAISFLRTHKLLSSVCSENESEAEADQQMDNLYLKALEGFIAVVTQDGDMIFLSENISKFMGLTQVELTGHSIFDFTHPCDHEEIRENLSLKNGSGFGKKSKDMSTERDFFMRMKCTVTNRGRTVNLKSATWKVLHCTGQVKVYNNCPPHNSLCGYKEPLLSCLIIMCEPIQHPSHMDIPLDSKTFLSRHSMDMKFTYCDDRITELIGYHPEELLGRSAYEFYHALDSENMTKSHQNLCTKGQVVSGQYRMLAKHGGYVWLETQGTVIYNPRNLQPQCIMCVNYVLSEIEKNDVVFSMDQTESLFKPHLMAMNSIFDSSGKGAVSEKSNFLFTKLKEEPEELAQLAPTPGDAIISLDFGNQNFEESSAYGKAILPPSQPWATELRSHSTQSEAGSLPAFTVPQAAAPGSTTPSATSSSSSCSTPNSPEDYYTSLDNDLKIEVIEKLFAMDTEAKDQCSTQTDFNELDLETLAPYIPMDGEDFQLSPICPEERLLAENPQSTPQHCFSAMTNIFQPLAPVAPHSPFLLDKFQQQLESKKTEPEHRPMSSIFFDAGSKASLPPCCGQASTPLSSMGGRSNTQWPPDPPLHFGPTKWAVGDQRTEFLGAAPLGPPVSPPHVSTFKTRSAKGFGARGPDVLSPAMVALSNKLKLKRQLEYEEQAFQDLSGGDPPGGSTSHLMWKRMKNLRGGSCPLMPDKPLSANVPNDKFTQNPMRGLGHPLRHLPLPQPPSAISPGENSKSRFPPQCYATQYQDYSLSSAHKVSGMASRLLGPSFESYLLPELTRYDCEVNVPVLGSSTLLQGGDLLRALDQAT
row,SMILES,inhibition
1,CCNC(=O)CCc1nc(-c2ccccc2Cl)no1,26%
2,CC(C)(C)c1ccc(-c2noc(CCC(=O)NC3CC3)n2)cc1,53.7%
3,CC(C)(C)c1ccc(-c2noc(CCC(=O)Nc3ccccc3)n2)cc1,116%
4,COc1ccccc1NC(=O)CCc1nc(-c2ccc(C(C)(C)C)cc2)no1,115%
5,CCNC(=O)CCc1nc(-c2ccc(C(C)C)cc2)no1,-50.6%
6,CC(C)(C)NC(=O)CCc1nc(-c2ccc(C(C)(C)C)cc2)no1,83.8%
7,COC(=O)CCc1nc(-c2ccc(C(C)(C)C)cc2)no1,123%
8,CCNC(=O)CCc1nc(-c2ccccc2)no1,21.2%
9,CC(C)NC(=O)CCc1nc(-c2ccc(C(C)(C)C)cc2)no1,80.3%
10,CC(C)(C)c1ccc(-c2noc(CCC(=O)N3CCOCC3)n2)cc1,-33.9%
11,CNC(=O)CCc1nc(-c2ccc(Cl)cc2)no1,13.4%
12,CCCCc1ccc(-c2noc(CCC(=O)NC)n2)cc1,-53%
13,CCc1ccc(-c2noc(CCC(=O)NC)n2)cc1,1.82%
14,CCNC(=O)CCc1nc(-c2cccc(F)c2)no1,19.4%
15,CCNC(=O)CCc1nc(-c2ccc(C(C)(C)C)cc2)no1,17.6% and 9.6%
16,CCNC(=O)CCc1nc(-c2c(Cl)cccc2Cl)no1,53.6%
17,C=CCNC(=O)CCc1nc(-c2ccc(C(C)(C)C)cc2)no1,56.7%
18,CNC(=O)CCc1nc(-c2ccc(C(C)(C)C)cc2)no1,65.3%
19,CC(C)c1ccc(-c2noc(CCC(=O)NC3CC3)n2)cc1,-39.8%
20,CC(C)(C)c1ccc(-c2noc(CCC(=O)Nc3cccnc3)n2)cc1,118%
21,CCc1ccc(-c2noc(CCC(=O)NC3CC3)n2)cc1,-19.4%
22,CCC(C)NC(=O)CCc1nc(-c2ccccc2)no1 (stereo not given),63.6%
23,CC(C)(C)c1ccc(-c2noc(CCC(=O)NCc3ccco3)n2)cc1,86.1% and 78.5%
24,CCNC(=O)CCc1nc(-c2ccc(CC)cc2)no1,-29.7%
25,CC(C)(C)c1ccc(-c2noc(CCC(=O)Nc3cccc([N+](=O)[O-])c3)n2)cc1,89.8%
26,CN(C)C(=O)CCc1nc(-c2ccc(C(C)(C)C)cc2)no1,-71.1% and 11.2%
27,CC(C)c1ccc(-c2noc(CCC(=O)NC(C)(C)C)n2)cc1,57.4%
28,CCc1ccc(-c2noc(CCC(=O)NC(C)(C)C)n2)cc1,-42.9%
29,CCCCc1ccc(-c2noc(CCC(=O)NC3CC3)n2)cc1,-40.8%
30,CCCCc1ccc(-c2noc(CCC(=O)NC(C)(C)C)n2)cc1,62.8%
